Measurements of several laboratories.
PIK3CA H1047L: Phosphatidylinositol 4,5-bisphosphate 3-kinase catalytic subunit alpha isoform (PIK3CA, Homo sapiens, UniProt P42336, H1047L)
PIK3CA E545K: Phosphatidylinositol 4,5-bisphosphate 3-kinase catalytic subunit alpha isoform (PIK3CA, Homo sapiens, UniProt P42336, E545K)
PIK3CA E542K: Phosphatidylinositol 4,5-bisphosphate 3-kinase catalytic subunit alpha isoform (PIK3CA, Homo sapiens, UniProt P42336, E542K)
PIK3CA I800L: Phosphatidylinositol 4,5-bisphosphate 3-kinase catalytic subunit alpha isoform (PIK3CA, Homo sapiens, UniProt P42336, I800L)
PIK3CA H1047Y: Phosphatidylinositol 4,5-bisphosphate 3-kinase catalytic subunit alpha isoform (PIK3CA, Homo sapiens, UniProt P42336, H1047Y)
PIK3CA E545A: Phosphatidylinositol 4,5-bisphosphate 3-kinase catalytic subunit alpha isoform (PIK3CA, Homo sapiens, UniProt P42336, E545A)
PIK3CA C420R: Phosphatidylinositol 4,5-bisphosphate 3-kinase catalytic subunit alpha isoform (PIK3CA, Homo sapiens, UniProt P42336, C420R)

SMILES | target | assay | setting | remaining binding [%]
Cc1cnc(Nc2ccc(C(=O)N3CCC(N4CCCC4)CC3)cc2)nc1-c1cc2ccccc2s1 | PIK3CA H1047L | binding, competition with immobilised ligand | 1 µM | 97
CNC(=O)c1ccc(Nc2ncc(C(F)(F)F)c(NCc3nccnc3N(C)S(C)(=O)=O)n2)cc1 | PIK3CA E545K | cell-free assay, competition with immobilised ligand | 0.1 µM | 100
O=C(c1ccc(Nc2nccc(-c3cc4ccccc4s3)n2)cc1)N1CCC(N2CCCC2)CC1 | PIK3CA E542K | binding, competition with immobilised ligand | 1 µM | 99
Nc1ncc2c(n1)-c1c([nH]c3ccc(C#CC4CC4)cc13)CCCC2 | Phosphatidylinositol 4,5-bisphosphate 3-kinase catalytic subunit alpha isoform (PIK3CA, Homo sapiens, UniProt P42336) | binding, competition with immobilised ligand | 1 µM | 90
CNC(=O)[C@@H]1CC[C@@H](n2c(-c3ccc4cnccc4c3)nc3ccc(C(=O)NCc4cccc(C(N)=O)c4)cc32)C1 | Phosphatidylinositol 4,5-bisphosphate 3-kinase catalytic subunit alpha isoform (PIK3CA, Homo sapiens, UniProt P42336, Q546K) | binding, competition with immobilised ligand | 1 µM | 100
CCN1CCN(Cc2ccc(C(=O)Nc3ccc(C)c(Oc4ccc5c(c4)CC(=O)N5)c3)cc2C(F)(F)F)CC1 | PIK3CA H1047L | binding, competition with immobilised ligand | 1 µM | 100
CC1CCCN1c1nccc(-c2cnn3ncccc23)n1 (stereo not shown) | PIK3CA I800L | binding | 1 µM | 88
COc1ncc2cc3ccccc3nc2c1C#N | PIK3CA H1047Y | cell-free assay, competition with immobilised ligand | 5 µM | 86
COc1ccnn2ncc(-c3ccnc(N(C)C)n3)c12 | PIK3CA H1047L | binding | 1 µM | 76
O=C(NCC1CCOCC1)c1n[nH]cc1NC(=O)c1c(F)cccc1F | PIK3CA H1047Y | binding, competition with immobilised ligand | 1 µM | 100
CN(CCCC(F)(F)F)c1nccc(-c2cnn3ncccc23)n1 | PIK3CA E545A | binding | 1 µM | 100
O=C(Nc1cccnn1)N1CC(C/C=C/c2cncc(Oc3ccc(C(F)(F)F)cn3)n2)C1 | PIK3CA I800L | cell-free assay, competition with immobilised ligand | 1 µM | 91
N[C@@H]1CCN(c2nccc(-c3cnn4ncccc34)n2)C1 | PIK3CA E542K | binding | 1 µM | 80
CN1CCN(c2ccc(Nc3nccc(-c4ccccc4)n3)cc2C(F)(F)F)CC1 | PIK3CA E545K | binding | 10 µM | 68
Cc1cc(NC(=O)c2cccc(S(F)(F)(F)(F)F)c2)cc(-n2ccn3nc(-c4cccnc4)cc23)c1 | PIK3CA C420R | cell-free assay, competition with immobilised ligand | 1 µM | 97.1
Cc1cnn2ncc(-c3ccnc(N(C)C)n3)c2c1 | PIK3CA C420R | binding | 1 µM | 100
Cc1c[nH]c2nccc(Oc3c(F)cc(Nc4cc(Cl)nc(N)n4)cc3F)c12 | PIK3CA H1047Y | cell-free assay, competition with immobilised ligand | 0.1 µM | 83
c1cnn2ncc(-c3ccnc(N4CCC45COC5)n3)c2c1 | PIK3CA H1047L | binding | 1 µM | 62
Cc1c(C(=O)O)cc(-c2ccc(C3CCNCC3)cc2)c2ccc(-c3ccc(C(F)(F)F)cc3)cc12 | PIK3CA I800L | cell-free assay, competition with immobilised ligand | 1 µM | 100
COc1cnc(Nc2cccc(S(N)(=O)=O)c2)nc1N1CCN(c2ccccc2)C(=O)C1 | PIK3CA C420R | binding, competition with immobilised ligand | 1 µM | 95
F[C@@H]1CCN(c2nccc(-c3cnn4ncccc34)n2)C1 | PIK3CA H1047Y | binding | 1 µM | 81
CC1=C(C#N)[C@@H](c2ccc3[nH]nc(C)c3c2)C(C#N)=C(c2ccc(Cl)cc2)N1 | PIK3CA E545A | cell-free assay, competition with immobilised ligand | 1 µM | 75.4
